# Measurements published in ChEMBL document CHEMBL3616437, “Thiazole compounds with activity against Cryptococcus gattii and Cryptococcus neoformans in vitro” (Eur J Med Chem, 2015).
# Active and inactive are the calls of the source. The rule behind the calls is not given here.
# Assays:
# [1] = test system: Cryptococcus bacillisporus; assay: Ratio of compound MIC for Cryptococcus gattii ATCC 32608 in presence of amphotericin B to compound MIC for Cryptococcus gattii ATCC 32608 in absence of amphotericin B by checkerboard microtiter test; assay type: functional
# Procedure, shortened: (§1)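 Checkerboard microdilution: eight two-fold dilutions of test compound (0.11 to 15.6 µM) crossed with amphotericin B (0.025 to 3.9 µM, in DMSO) or fluconazole (0.48 to 62.5 µM, in water). Inoculum per CLSI M27-A3 in RPMI-MOPS pH 7.0, 1-5 x10^3 cells/mL. Growth 48 to 72 h. Effective MIC is the combination concentration giving complete inhibition. FICs derived from MICs in combination versus alone.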
# [2] = test system: Cryptococcus gattii species complex; assay: Ratio of compound MIC for Cryptococcus gattii 196L/03 in presence of amphotericin B to compound MIC for Cryptococcus gattii 196L/03 in absence of amphotericin B by checkerboard microtiter test; assay type: functional, Cryptococcus bacillisporus; procedure, shortened: as §1
# Cryptococcus neoformans [3] = assay: Ratio of compound MIC for Cryptococcus neoformans LMM820 in presence of amphotericin B to compound MIC for Cryptococcus neoformans LMM820 in absence of amphotericin B by checkerboard microtiter test; assay type: functional; procedure, shortened: as §1
# Cryptococcus neoformans [4] = assay: Ratio of compound MIC for Cryptococcus neoformans 96806 in presence of amphotericin B to compound MIC for Cryptococcus neoformans 96806 in absence of amphotericin B by checkerboard microtiter test; assay type: functional; procedure, shortened: as §1
# [5] = test system: Cryptococcus gattii species complex; assay: Ratio of compound MIC for Cryptococcus gattii 23/10993 in presence of fluconazole to compound MIC for Cryptococcus gattii 23/10993 in absence of fluconazole by checkerboard microtiter test; assay type: functional, Cryptococcus bacillisporus; procedure, shortened: as §1
# Cryptococcus neoformans [6] = assay: Ratio of compound MIC for Cryptococcus neoformans 28JF in presence of amphotericin B to compound MIC for Cryptococcus neoformans 28JF in absence of amphotericin B by checkerboard microtiter test; assay type: functional; procedure, shortened: as §1
# Cryptococcus neoformans [7] = assay: Ratio of compound MIC for Cryptococcus neoformans ATCC 62066 in presence of amphotericin B to compound MIC for Cryptococcus neoformans ATCC 62066 in absence of amphotericin B by checkerboard microtiter test; assay type: functional; procedure, shortened: as §1
# Cryptococcus neoformans [8] = assay: Ratio of compound MIC for Cryptococcus neoformans ATCC 24067 in presence of fluconazole to compound MIC for Cryptococcus neoformans ATCC 24067 in absence of fluconazole by checkerboard microtiter test; assay type: functional; procedure, shortened: as §1
# Cryptococcus neoformans [9] = assay: Ratio of compound MIC for Cryptococcus neoformans VM-MCMMPI in presence of amphotericin B to compound MIC for Cryptococcus neoformans VM-MCMMPI in absence of amphotericin B by checkerboard microtiter test; assay type: functional; procedure, shortened: as §1
# Cryptococcus neoformans [10] = assay: Ratio of compound MIC for Cryptococcus neoformans VM-MCMMPI in presence of fluconazole to compound MIC for Cryptococcus neoformans VM-MCMMPI in absence of fluconazole by checkerboard microtiter test; assay type: functional; procedure, shortened: as §1
# [11] = test system: Cryptococcus gattii species complex; assay: Ratio of compound MIC for Cryptococcus gattii L27/01 in presence of fluconazole to compound MIC for Cryptococcus gattii L27/01 in absence of fluconazole by checkerboard microtiter test; assay type: functional, Cryptococcus bacillisporus; procedure, shortened: as §1
# Cryptococcus neoformans [12] = assay: Ratio of compound MIC for Cryptococcus neoformans WP in presence of amphotericin B to compound MIC for Cryptococcus neoformans WP in absence of amphotericin B by checkerboard microtiter test; assay type: functional; procedure, shortened: as §1
# Cryptococcus neoformans [13] = assay: Ratio of compound MIC for Cryptococcus neoformans CN31 in presence of amphotericin B to compound MIC for Cryptococcus neoformans CN31 in absence of amphotericin B by checkerboard microtiter test; assay type: functional; procedure, shortened: as §1
# [14] = test system: Cryptococcus bacillisporus; assay: Ratio of compound MIC for Cryptococcus gattii ATCC 32608 in presence of fluconazole to compound MIC for Cryptococcus gattii ATCC 32608 in absence of fluconazole by checkerboard microtiter test; assay type: functional; procedure, shortened: as §1
# Cryptococcus neoformans [15] = assay: Ratio of compound MIC for Cryptococcus neoformans F10 in presence of fluconazole to compound MIC for Cryptococcus neoformans F10 in absence of fluconazole by checkerboard microtiter test; assay type: functional; procedure, shortened: as §1
# [16] = test system: Cryptococcus gattii species complex; assay: Ratio of compound MIC for Cryptococcus gattii 135L/03 in presence of fluconazole to compound MIC for Cryptococcus gattii 135L/03 in absence of fluconazole by checkerboard microtiter test; assay type: functional, Cryptococcus bacillisporus; procedure, shortened: as §1
# [17] = test system: Cryptococcus gattii species complex; assay: Ratio of compound MIC for Cryptococcus gattii L28/02 in presence of amphotericin B to compound MIC for Cryptococcus gattii L28/02 in absence of amphotericin B by checkerboard microtiter test; assay type: functional, Cryptococcus bacillisporus; procedure, shortened: as §1
# [18] = test system: Cryptococcus gattii species complex; assay: Ratio of compound MIC for Cryptococcus gattii 547/OTTI-97-PI-10 in presence of fluconazole to compound MIC for Cryptococcus gattii 547/OTTI-97-PI-10 in absence of fluconazole by checkerboard microtiter test; assay type: functional, Cryptococcus bacillisporus; procedure, shortened: as §1
# [19] = test system: Cryptococcus gattii species complex; assay: Ratio of compound MIC for Cryptococcus gattii ICB181 in presence of fluconazole to compound MIC for Cryptococcus gattii ICB181 in absence of fluconazole by checkerboard microtiter test; assay type: functional, Cryptococcus bacillisporus; procedure, shortened: as §1
# Cryptococcus neoformans [20] = assay: Ratio of compound MIC for Cryptococcus neoformans 27JF in presence of fluconazole to compound MIC for Cryptococcus neoformans 27JF in absence of fluconazole by checkerboard microtiter test; assay type: functional; procedure, shortened: as §1
# Cryptococcus neoformans [21] = assay: Ratio of compound MIC for Cryptococcus neoformans CN31 in presence of fluconazole to compound MIC for Cryptococcus neoformans CN31 in absence of fluconazole by checkerboard microtiter test; assay type: functional; procedure, shortened: as §1
# [22] = test system: Cryptococcus gattii species complex; assay: Ratio of compound MIC for Cryptococcus gattii 1913ER in presence of amphotericin B to compound MIC for Cryptococcus gattii 1913ER in absence of amphotericin B by checkerboard microtiter test; assay type: functional, Cryptococcus bacillisporus; procedure, shortened: as §1
# Cryptococcus neoformans [23] = assay: Ratio of compound MIC for Cryptococcus neoformans 5396 in presence of fluconazole to compound MIC for Cryptococcus neoformans 5396 in absence of fluconazole by checkerboard microtiter test; assay type: functional; procedure, shortened: as §1
# Cryptococcus neoformans [24] = assay: Ratio of compound MIC for Cryptococcus neoformans ATCC 28957 in presence of amphotericin B to compound MIC for Cryptococcus neoformans ATCC 28957 in absence of amphotericin B by checkerboard microtiter test; assay type: functional; procedure, shortened: as §1
# Cryptococcus neoformans [25] = assay: Ratio of compound MIC for Cryptococcus neoformans 5396 in presence of amphotericin B to compound MIC for Cryptococcus neoformans 5396 in absence of amphotericin B by checkerboard microtiter test; assay type: functional; procedure, shortened: as §1
# [26] = test system: Cryptococcus gattii species complex; assay: Ratio of compound MIC for Cryptococcus gattii LMM818 in presence of fluconazole to compound MIC for Cryptococcus gattii LMM818 in absence of fluconazole by checkerboard microtiter test; assay type: functional, Cryptococcus bacillisporus; procedure, shortened: as §1
# Cryptococcus neoformans [27] = assay: Ratio of compound MIC for Cryptococcus neoformans 27JF in presence of amphotericin B to compound MIC for Cryptococcus neoformans 27JF in absence of amphotericin B by checkerboard microtiter test; assay type: functional; procedure, shortened: as §1
# [28] = test system: Cryptococcus gattii species complex; assay: Ratio of compound MIC for Cryptococcus gattii ICB181 in presence of amphotericin B to compound MIC for Cryptococcus gattii ICB181 in absence of amphotericin B by checkerboard microtiter test; assay type: functional, Cryptococcus bacillisporus; procedure, shortened: as §1
# [29] = test system: Cryptococcus gattii species complex; assay: Ratio of compound MIC for Cryptococcus gattii 135L/03 in presence of amphotericin B to compound MIC for Cryptococcus gattii 135L/03 in absence of amphotericin B by checkerboard microtiter test; assay type: functional, Cryptococcus bacillisporus
# [30] = test system: Cryptococcus gattii species complex; assay: Antifungal activity against Cryptococcus gattii L27/01 assessed as reduction in ergosterol content at MIC after 24 hrs by spectrophotometric analysis; assay type: functional, organism-based; conditions: Cryptococcus bacillisporus
# Procedure, shortened: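 Pellet washed and weighed, then saponified in 25% ethanolic KOH at 85°C for 1 h. Extracted with water and n-heptane, read at 282 and 230 nm. Ergosterol taken from a standard curve and expressed as % of growth control.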
Structure (SMILES),fractional inhibitory concentration index (FICI) [1],fractional inhibitory concentration index (FICI) [2],fractional inhibitory concentration index (FICI) (Cryptococcus neoformans [3]),fractional inhibitory concentration index (FICI) (Cryptococcus neoformans [4]),fractional inhibitory concentration index (FICI) [5],fractional inhibitory concentration index (FICI) (Cryptococcus neoformans [6]),fractional inhibitory concentration index (FICI) (Cryptococcus neoformans [7]),fractional inhibitory concentration index (FICI) (Cryptococcus neoformans [8]),fractional inhibitory concentration index (FICI) (Cryptococcus neoformans [9]),fractional inhibitory concentration index (FICI) (Cryptococcus neoformans [10]),fractional inhibitory concentration index (FICI) [11],fractional inhibitory concentration index (FICI) (Cryptococcus neoformans [12]),fractional inhibitory concentration index (FICI) (Cryptococcus neoformans [13]),fractional inhibitory concentration index (FICI) [14],fractional inhibitory concentration index (FICI) (Cryptococcus neoformans [15]),fractional inhibitory concentration index (FICI) [16],fractional inhibitory concentration index (FICI) [17],fractional inhibitory concentration index (FICI) [18],fractional inhibitory concentration index (FICI) [19],fractional inhibitory concentration index (FICI) (Cryptococcus neoformans [20]),further results
C(=N\Nc1nc(-c2ccccc2)cs1)/C1CCCCC1,2.58,3.97,4.3,2.67,1.47,1.38,2.47,3.59,1.47,4.47,4.23,2.41,2.47,1.72,4.47,2.47,1.34,4.47,2.58,6.8,fractional inhibitory concentration index (FICI) (Cryptococcus neoformans [21]): 3.97; fractional inhibitory concentration index (FICI) [22]: 1.47; fractional inhibitory concentration index (FICI) (Cryptococcus neoformans [23]): 2.4; fractional inhibitory concentration index (FICI) (Cryptococcus neoformans [24]): 1.09; fractional inhibitory concentration index (FICI) (Cryptococcus neoformans [25]): 1.15; fractional inhibitory concentration index (FICI) [26]: 2.47; fractional inhibitory concentration index (FICI) (Cryptococcus neoformans [27]): 2.58; fractional inhibitory concentration index (FICI) [28]: 4.98; fractional inhibitory concentration index (FICI) [29]: 2.67
COc1ccc(-c2csc(N/N=C(\C)CCO)n2)cc1,3.14,9.38,2.58,2.78,2.28,2.58,2.58,1.92,1.58,4.33,2.14,2.78,4.98,2.32,4.33,2.38,2.78,3.31,1.99,7.44,fractional inhibitory concentration index (FICI) (Cryptococcus neoformans [21]): 4.38; fractional inhibitory concentration index (FICI) [22]: 2.78; fractional inhibitory concentration index (FICI) (Cryptococcus neoformans [23]): 1.32; Activity [30]: inactive; fractional inhibitory concentration index (FICI) (Cryptococcus neoformans [24]): 1.98; fractional inhibitory concentration index (FICI) (Cryptococcus neoformans [25]): 1.58; fractional inhibitory concentration index (FICI) [26]: 2.32; fractional inhibitory concentration index (FICI) (Cryptococcus neoformans [27]): 2.67; fractional inhibitory concentration index (FICI) [28]: 9.55; fractional inhibitory concentration index (FICI) [29]: 4.98
c1ccc(-c2csc(NN=C3CCCC3)n2)cc1,1.7,1.46,2.66,2.46,4.23,2.46,3.06,4.46,2.66,4.21,1.45,1.46,2.66,3.45,1.98,2.45,2.66,5.96,4.58,3.33,fractional inhibitory concentration index (FICI) (Cryptococcus neoformans [21]): 2.71; fractional inhibitory concentration index (FICI) [22]: 1.04; fractional inhibitory concentration index (FICI) (Cryptococcus neoformans [23]): 3.46; fractional inhibitory concentration index (FICI) (Cryptococcus neoformans [24]): 2.22; fractional inhibitory concentration index (FICI) (Cryptococcus neoformans [25]): 4.86; fractional inhibitory concentration index (FICI) [26]: 1.59; fractional inhibitory concentration index (FICI) (Cryptococcus neoformans [27]): 2.66; fractional inhibitory concentration index (FICI) [28]: 1.28; fractional inhibitory concentration index (FICI) [29]: 1.46
